Data from ChEMBL document CHEMBL4038305, “Benzoxaborole Antimalarial Agents. Part 5. Lead Optimization of Novel Amide Pyrazinyloxy Benzoxaboroles and Identification of a Preclinical Candidate” (J Med Chem, 2017).

Tests used:
[1] = tested on: Plasmodium berghei; assay: Antimalarial activity against Plasmodium berghei infected in Swiss Webster mouse assessed as mouse survival rate at 200 mg/kg administered once daily via oral gavage for 4 consecutive days beginning 1 hr after infection measured on day 17 post infection relative to control; type: functional
How it was run: (§1)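 P. berghei-infected erythrocytes taken from a previously infected mouse were injected intraperitoneally. Oral dosing, once daily for 4 consecutive days, began 1 h after infection, in polyethylene glycol 300/propylene glycol/water (55/25/20 by weight). Chloroquine at 30 mg/kg was the positive control, with a vehicle-only group. Percent survival was recorded daily from day 4 to day 20.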

[2] = tested on: Plasmodium berghei; assay: Antimalarial activity against Plasmodium berghei infected in Swiss Webster mouse assessed as mouse survival rate at 200 mg/kg administered once daily via oral gavage for 4 consecutive days beginning 1 hr after infection measured on day 16 post infection relative to control; type: functional; how it was run: as §1
[3] = tested on: Plasmodium falciparum; assay: Antimalarial activity against Plasmodium falciparum TM90C2B infected in human erythrocytes assessed as reduction in [3H]-hypoxanthine incorporation preincubated for 24 hrs followed by [3H]-hypoxanthine addition measured after 24 hrs by scintillation counting method; type: functional, cell-based
[4] = tested on: Escherichia coli; assay: Genotoxicity in Escherichia coli WP2uvrA assessed as number of revertants per plate at 5 ug/plate in absence of rat liver S9 fraction by Ames test (reference value: 45 +/- 9); type: toxicity
[5] = tested on: Salmonella typhimurium; assay: Genotoxicity in Salmonella typhimurium TA100 assessed as number of revertants per plate at 1.5 ug/plate in presence of rat liver S9 fraction by Ames test (reference value: 141 +/- 1); type: toxicity; conditions: salmonella enterica subsp. enterica serovar typhimurium
[6] = tested on: Lymphocyte; assay: Genotoxicity in human lymphocytes assessed as replication index at 80 ug/mL after 3 hrs in presence of rat liver S9 fraction by micronucleus assay relative to control; type: toxicity, cell-based; conditions: s9, 3 h
How it was run: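 Human lymphocytes exposed for 3 h with or without rat liver S9, or 28 h without S9, with 1% DMSO as vehicle control. Replication index = (binucleated + 2 × multinucleated cells)/total cells. Cytotoxicity (%) = 100 − (RI treated/RI vehicle) × 100.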

[7] = tested on: Escherichia coli; assay: Genotoxicity in Escherichia coli WP2uvrA assessed as number of revertants per plate at 1500 ug/plate in presence of rat liver S9 fraction by Ames test (reference value: 42 +/- 6); type: toxicity
[8] = tested on: Salmonella typhimurium; assay: Genotoxicity in Salmonella typhimurium TA98 assessed as number of revertants per plate at 1500 ug/plate in absence of rat liver S9 fraction by Ames test (reference value: 14 +/- 6); type: toxicity; conditions: salmonella enterica subsp. enterica serovar typhimurium
[9] = tested on: Escherichia coli; assay: Genotoxicity in Escherichia coli WP2uvrA assessed as number of revertants per plate at 5000 ug/plate in presence of rat liver S9 fraction by Ames test (reference value: 42 +/- 6); type: toxicity
[10] = Volume of distribution at steady state in Beagle dog at 5 mg/kg, iv by HPLC/MS analysis; type: ADME, organism-based, Canis lupus familiaris; conditions: in vivo, read-out: Vdss
[11] = tested on: Plasmodium falciparum; assay: Antimalarial activity against Plasmodium falciparum HB3 infected in human erythrocytes assessed as reduction in [3H]-hypoxanthine incorporation preincubated for 24 hrs followed by [3H]-hypoxanthine addition measured after 24 hrs by scintillation counting method; type: functional, cell-based
[12] = tested on: Rattus norvegicus; assay: Genotoxicity in rat assessed as micronucleated polychromatic erythrocytes in bone marrow at 2000 mg/kg administered via oral gavage measured after 24 hrs post dose by micronucleus assay (reference value: 0.07 +/- 0.05%); type: toxicity, organism-based; conditions: in vivo
[13] = tested on: Lymphocyte; assay: Genotoxicity in human lymphocytes assessed as increase in frequency of micronucleated cells at 80 ug/mL after 28 hrs in absence of rat liver S9 fraction by micronucleus assay (reference value: 0.74%); type: toxicity, cell-based
[14] = tested on: Escherichia coli; assay: Genotoxicity in Escherichia coli WP2uvrA assessed as number of revertants per plate at 150 ug/plate in presence of rat liver S9 fraction by Ames test (reference value: 42 +/- 6); type: toxicity
[15] = tested on: Escherichia coli; assay: Genotoxicity in Escherichia coli WP2uvrA assessed as number of revertants per plate at 5000 ug/plate in absence of rat liver S9 fraction by Ames test (reference value: 45 +/- 9); type: toxicity
[16] = tested on: Salmonella typhimurium; assay: Genotoxicity in Salmonella typhimurium TA1537 assessed as number of revertants per plate at 5000 ug/plate in presence of rat liver S9 fraction by Ames test (reference value: 11 +/- 4); type: toxicity; conditions: salmonella enterica subsp. enterica serovar typhimurium
[17] = tested on: Salmonella typhimurium; assay: Genotoxicity in Salmonella typhimurium TA98 assessed as number of revertants per plate at 15 ug/plate in presence of rat liver S9 fraction by Ames test (reference value: 19 +/- 8); type: toxicity; conditions: salmonella enterica subsp. enterica serovar typhimurium
[18] = tested on: Salmonella typhimurium; assay: Genotoxicity in Salmonella typhimurium TA1535 assessed as number of revertants per plate at 50 ug/plate in absence of rat liver S9 fraction by Ames test (reference value: 10 +/- 3); type: toxicity; conditions: salmonella enterica subsp. enterica serovar typhimurium
[19] = tested on: Salmonella typhimurium; assay: Genotoxicity in Salmonella typhimurium TA98 assessed as number of revertants per plate at 150 ug/plate in presence of rat liver S9 fraction by Ames test (reference value: 19 +/- 8); type: toxicity; conditions: salmonella enterica subsp. enterica serovar typhimurium
[20] = tested on: Escherichia coli; assay: Genotoxicity in Escherichia coli WP2uvrA assessed as number of revertants per plate at 1.5 ug/plate in presence of rat liver S9 fraction by Ames test (reference value: 42 +/- 6); type: toxicity
[21] = tested on: Escherichia coli; assay: Genotoxicity in Escherichia coli WP2uvrA assessed as number of revertants per plate at 500 ug/plate in absence of rat liver S9 fraction by Ames test (reference value: 45 +/- 9); type: toxicity
[22] = tested on: Salmonella typhimurium; assay: Genotoxicity in Salmonella typhimurium TA1537 assessed as number of revertants per plate at 15 ug/plate in absence of rat liver S9 fraction by Ames test (reference value: 19 +/- 9); type: toxicity; conditions: salmonella enterica subsp. enterica serovar typhimurium
[23] = tested on: Plasmodium falciparum; assay: Antimalarial activity against intraerythrocytic stage of Plasmodium falciparum assessed as time required for maximal killing effect at 10 times IC50 preincubated for 24 hrs followed by [3H]-hypoxanthine addition measured after 24 hrs by scintillation counting method; type: functional
How it was run: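 In vitro P. falciparum parasite reduction ratio assay run at 10×, 30× and 100× IC50. Derived parameters: lag phase (time to maximal killing), PRR (parasites killed per life cycle) and PCT99.9% (time to clear 99.9% of the initial parasite population).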

[24] = tested on: Plasmodium berghei; assay: Antimalarial activity against Plasmodium berghei infected in Swiss Webster mouse assessed as mouse survival rate at 11 mg/kg administered once daily via oral gavage for 4 consecutive days beginning 1 hr after infection measured on day 14 post infection relative to control; type: functional
How it was run: (§2)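 Mice given an intraperitoneal injection of P. berghei-infected erythrocytes taken from a previously infected animal. Oral dosing once daily for 4 consecutive days, starting 1 h after infection. Vehicle: polyethylene glycol 300/propylene glycol/water (weight ratio 55/25/20). Percent survival recorded daily from day 4 to day 20. Chloroquine 30 mg/kg and vehicle-only groups served as controls.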

[25] = tested on: Plasmodium berghei; assay: Antimalarial activity against Plasmodium berghei infected in Swiss Webster mouse assessed as mouse survival rate at 3 mg/kg administered once daily via oral gavage for 4 consecutive days beginning 1 hr after infection measured on day 4 post infection relative to control; type: functional; how it was run: as §1
[26] = tested on: Plasmodium berghei; assay: Antimalarial activity against Plasmodium berghei infected in Swiss Webster mouse assessed as mouse survival rate at 0.3 mg/kg administered once daily via oral gavage for 4 consecutive days beginning 1 hr after infection measured on day 6 post infection relative to control; type: functional; how it was run: as §2
[27] = tested on: Plasmodium berghei; assay: Antimalarial activity against Plasmodium berghei infected in Swiss Webster mouse assessed as mouse survival rate at 3 mg/kg administered once daily via oral gavage for 4 consecutive days beginning 1 hr after infection measured on day 6 post infection relative to control; type: functional; how it was run: as §1

CCCC1(O)CN(C(=O)c2cnc(Oc3ccc4c(c3C)B(O)OC4)cn2)C1
survival at 200 mg/kg [1]: 0%
survival at 200 mg/kg [2]: 100%

Cc1c(Oc2cnc(C(=O)N3CC(C)(O)C3)cn2)ccc2c1B(O)OC2
IC50 [3]: 60 nM
Activity [4]: 35
Activity [5]: 150
Activity [6]: 1%
Activity [7]: 26
Activity [8]: 13
Activity [9]: 34
Vd [10]: 0.29 L/kg
IC50 [11]: 80 nM
Activity [12]: 0.09%
Activity [13]: 1.28%
Activity [14]: 53
Activity [15]: 43
Activity [16]: 9
Activity [17]: 13
Activity [18]: 8
Activity [19]: 10
Activity [20]: 39
Activity [21]: 55
Activity [22]: 10
Time [23]: 0 h

Cc1c(Oc2cnc(C(=O)N3CC(O)(C(C)C)C3)cn2)ccc2c1B(O)OC2
survival at 11 mg/kg [24]: 0%

Cc1c(Oc2cnc(C(=O)NC(C)CO)cn2)ccc2c1B(O)OC2 (configuration not stated)
survival at 3 mg/kg [25]: 100%
survival at 0.3 mg/kg [26]: 20%
survival at 3 mg/kg [27]: 60%
